Laboratory results taken from ChEMBL document CHEMBL1641481, “Synthesis and biological evaluation of novel dihydro-aryl/alkylsulfanyl-cyclohexylmethyl-oxopyrimidines (S-DACOs) as high active anti-HIV agents” (Bioorg Med Chem Lett, 2011).

Columns and labels:
[1] = Selectivity index, ratio of CC50 for human […] cells to EC50 for HIV1 3B infected in human C8166 cells; format: toxicity, cell-based; settings: read-out: Ratio CC50/IC50
How it was run: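 SI was calculated as CC50/EC50. CC50 came from the 72 h MTT assay on uninfected C8166 cells. EC50 came from the 3-day syncytium-count assay in C8166 cells infected with HIV-1 IIIB at MOI 0.02. Both values are means of three experiments.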

[2] = tested on: Human immunodeficiency virus 1; assay: Antiviral activity against HIV1 3B infected in human A17 cells assessed as protection against virus-induced cytopathogenicity after 3 days; format: functional, organism-based; settings: Human immunodeficiency virus 1, 3B, A17, 72 h
[3] = tested on: Human immunodeficiency virus 1; assay: Antiviral activity against HIV1 3B infected in human PBMC assessed as protection against virus-induced cytopathogenicity after 3 days; format: functional, organism-based; settings: Human immunodeficiency virus 1, 3B, 72 h

| SMILES | selectivity ratio [1] | EC50 [2] [nM] | EC50 [3] [nM] |
| --- | --- | --- | --- |
| Cc1c(CC2CCCCC2)nc(SCC(=O)c2ccccc2)[nH]c1=O | 2150 | – | – |
| CC(C)c1c(Cc2ccccc2)nc(SCC(=O)c2ccccc2)[nH]c1=O | > 37700 | – | – |
| COc1ccc(C(=O)CSc2nc(Cc3ccccc3)c(C(C)C)c(=O)[nH]2)cc1 | > 3390 | – | – |
| CCc1c(Cc2ccccc2)nc(SCC(=O)c2ccccc2)[nH]c1=O | > 6850 | – | – |
| CC(C)CSc1nc(CC2CCCCC2)c(C(C)C)c(=O)[nH]1 | 1710 | – | – |
| CCc1c(CC2CCCCC2)nc(SCC(=O)c2ccc(OC)cc2)[nH]c1=O | 516000 | – | – |
| COc1ccc(C(=O)CSc2nc(CC3CCCCC3)c(C)c(=O)[nH]2)cc1 | 396 | – | – |
| COc1ccc(C(=O)CSc2nc(CC3CCCCC3)c(C(C)C)c(=O)[nH]2)cc1 | 1.39e+06 | – | – |
| Cc1ccnc2c1NC(=O)c1cccnc1N2C1CC1 [NEVIRAPINE] | > 15200 | – | – |
| Cc1c(CC2CCCCC2)nc(SCC(C)C)[nH]c1=O | 34 | – | – |
| CCc1c(CC2CCCCC2)nc(SCC(=O)c2ccccc2)[nH]c1=O | 6.32e+06 | – | – |
| CC(C)c1c(CC2CCCCC2)nc(SCC(=O)c2ccccc2O)[nH]c1=O | 117000 | – | – |
| CCc1c(CC2CCCCC2)nc(SCC(C)C)[nH]c1=O | 691 | – | – |
| CCc1c(CC2CCCCC2)nc(SCc2ccccc2)[nH]c1=O | 776 | – | – |
| Cc1c(CC2CCCCC2)nc(SCc2ccccc2)[nH]c1=O | 48 | – | – |
| CCc1c(Cc2ccccc2)nc(SCC(=O)c2ccc(OC)cc2)[nH]c1=O | > 10500 | – | – |
| Cc1cn([C@H]2C[C@H](N=[N+]=[N-])[C@@H](CO)O2)c(=O)[nH]c1=O [ZIDOVUDINE] | 444000 | – | – |
| CC(C)c1c(CC2CCCCC2)nc(SCc2ccccc2)[nH]c1=O | 2.54e+06 | – | – |
| CC(C)c1c(CC2CCCCC2)nc(SCC(=O)c2ccccc2)[nH]c1=O | 3.62e+06 | 46 | 31 |
